Experimental data from different studies.
Compare with care: the assays were run in different laboratories.
Target: Serine/threonine-protein kinase Nek9 (NEK9, Homo sapiens, UniProt Q8TD19)
One construct used (Q8TD19 1-979): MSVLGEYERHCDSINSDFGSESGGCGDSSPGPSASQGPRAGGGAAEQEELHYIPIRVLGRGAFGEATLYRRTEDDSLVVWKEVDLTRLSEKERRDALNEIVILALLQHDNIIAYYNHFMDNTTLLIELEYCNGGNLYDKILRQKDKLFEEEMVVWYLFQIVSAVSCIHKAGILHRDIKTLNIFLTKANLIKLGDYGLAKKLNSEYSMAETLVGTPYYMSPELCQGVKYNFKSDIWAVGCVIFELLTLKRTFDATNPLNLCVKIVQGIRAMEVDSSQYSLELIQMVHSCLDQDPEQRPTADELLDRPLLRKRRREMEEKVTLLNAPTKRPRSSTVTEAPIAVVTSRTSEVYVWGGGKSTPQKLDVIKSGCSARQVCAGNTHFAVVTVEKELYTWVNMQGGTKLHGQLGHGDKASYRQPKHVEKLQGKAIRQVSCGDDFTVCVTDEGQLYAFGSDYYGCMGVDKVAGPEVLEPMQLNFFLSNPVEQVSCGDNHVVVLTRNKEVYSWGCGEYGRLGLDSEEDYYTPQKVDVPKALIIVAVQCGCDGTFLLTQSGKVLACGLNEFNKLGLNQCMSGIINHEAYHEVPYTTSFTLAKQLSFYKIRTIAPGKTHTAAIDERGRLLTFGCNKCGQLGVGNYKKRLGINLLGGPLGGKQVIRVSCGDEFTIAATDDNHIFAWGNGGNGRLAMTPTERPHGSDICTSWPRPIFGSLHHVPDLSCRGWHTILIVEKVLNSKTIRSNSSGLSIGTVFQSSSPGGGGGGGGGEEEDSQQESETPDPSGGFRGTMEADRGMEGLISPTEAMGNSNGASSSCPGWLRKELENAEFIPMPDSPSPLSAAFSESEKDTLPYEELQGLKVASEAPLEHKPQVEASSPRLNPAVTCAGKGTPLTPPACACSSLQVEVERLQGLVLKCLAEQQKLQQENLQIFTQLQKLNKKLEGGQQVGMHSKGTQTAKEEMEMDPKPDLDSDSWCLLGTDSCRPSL

| SMILES | assay | conditions | endpoint | value |
| --- | --- | --- | --- | --- |
| O=C(O)[C@@H]1[C@@H](Cn2nnc3ccccc3c2=O)CC[C@H]1C(=O)c1ccc(OCCC2CCOCC2)cc1 | cell-free assay, competition with immobilised ligand | 1 µM | remaining binding | 100% |
| CC(C)(O)[C@H]1CC[C@H](Nc2ccc3ncc(-c4cccc(C(F)(F)F)c4)n3n2)CC1 | enzyme activity, inhibitor | 1 µM | remaining activity | 79.5% |
| Cc1cc(NC(=O)c2cccc3cc(-c4cccc5[nH]nc(N)c45)ccc23)ccc1F | enzyme activity, inhibitor | 0.1 µM | activity vs control | 126% |
| Nc1ncnc2occ(-c3ccc(NC(=O)Nc4cc(C(F)(F)F)ccc4F)cc3)c12 | cell-free assay, inhibitor | 20 µM | remaining signal | 1.6% |
| CC/C(=N\NC(=O)NCc1cccc(O)c1)c1ccc(O)c(C)c1O | enzyme activity, inhibitor | 0.1 µM | inhibition | -2.8% |
| CCCS(=O)(=O)Nc1ccc(F)c(C(=O)c2c[nH]c3ncc(-c4ccc(Cl)cc4)cc23)c1F | enzyme activity, inhibitor | 1 µM | inhibition | < 10% |
| C[C@H](NC(=O)c1cnc2n1[C@](C)(Cc1ccc(C#N)cc1)C(=O)N2c1cc(Cl)c(F)c(Cl)c1)C(=O)NC1(c2ccccn2)CC1 | cell-free assay, competition with immobilised ligand | 1 µM | remaining binding | 100% |
| N#CCCc1ccc2c(c1)-c1[nH]c3ccc([N+](=O)[O-])cc3c1CC(=O)N2 | cell-free assay | 0.5 µM | remaining signal | 103% |
| O=C(NS(=O)(=O)c1ccc(NCC2CCOCC2)c([N+](=O)[O-])c1)c1ccc(N2CCN(Cc3ccc(C(F)(F)F)cc3-c3ccc(Cl)cc3)CC2)cc1Oc1cnc2[nH]ccc2c1 | cell-free assay, competition with immobilised ligand | 1 µM | remaining binding | 100% |
| O=C(Nc1cnn(-c2csc(C(=O)NC3COC3)c2)c1)Nc1c(F)cccc1Cl | enzyme activity, inhibitor | 5 µM | remaining activity | 88.4% |
| O=C(NCc1ncc(C(F)(F)F)cc1Cl)c1ccc2c(c1)C1(CCS(=O)(=O)CC1)[C@H](C1CC1)N2S(=O)(=O)c1ccc(F)cc1 | cell-free assay, competition with immobilised ligand | 1 µM | remaining binding | 100% |
| CCOc1cc(-c2nncn2C)ccc1Nc1ncc2cc(C)nc(NCC(C)(C)C)c2n1 | enzyme activity, inhibitor, FRET | 1 µM | inhibition | < 15% |
| CS(=O)(=O)CCNCc1ccc(-c2ccc3ncnc(Nc4ccc(OCc5cccc(F)c5)c(Cl)c4)c3c2)o1 | cell-free assay | 0.5 µM | remaining signal | 100% |
| COc1cc2ncnc(Nc3ccc(Oc4ccccc4)cc3C)c2cc1OC | enzyme activity, inhibitor | 1 µM | inhibition | -2% |
| Clc1ccc(Nc2nnc(Cc3ccncc3)c3ccccc23)cc1 | cell-free assay | 0.5 µM | remaining signal | 98.4% |
| CNCc1ccccc1-c1csc([C@H](C)Nc2nc(C)nc3cc(OC)c(OC)cc23)c1 | cell-free assay, competition with immobilised ligand | 1 µM | remaining binding | 100% |
| Oc1cccc(-c2nc(N3CCOCC3)c3oc4ncccc4c3n2)c1 | cell-free assay | 0.5 µM | remaining signal | 99.3% |
| CC(C)(C)c1nc(-c2cccc(NS(=O)(=O)c3c(F)cccc3F)c2F)c(-c2ccnc(N)n2)s1 | enzyme activity, inhibitor, radiometric | 1 µM | remaining activity | 106% |
